Published values pooled from the literature.
Each line is one published result; the experiments were not run side by side.
MET Y1235D: Hepatocyte growth factor receptor (MET, Homo sapiens, UniProt P08581, Y1235D)
MET: Hepatocyte growth factor receptor (MET, Homo sapiens, UniProt P08581)
MET M1250T: Hepatocyte growth factor receptor (MET, Homo sapiens, UniProt P08581, M1250T)

SMILES | target | effect on | method | concentration | remaining binding [%]
O=C(c1ccc(Nc2ncc(Cl)c(-c3cc4ccccc4s3)n2)cc1)N1CCC(N2CCCC2)CC1 | MET Y1235D | binding | competition with immobilised ligand | 1 µM | 44
C[C@H]1CCN(c2nccc(-c3cnn4ncccc34)n2)C1 | MET Y1235D | binding | – | 1 µM | 100
O=C(Nc1c[nH]nc1C(=O)NC1CCNCC1)c1cc(F)cc(F)c1 | MET | binding | competition with immobilised ligand | 1 µM | 94
CN(C)c1nccc(-c2cnc3ncccn23)n1 | MET Y1235D | binding | – | 1 µM | 76
CNC(=O)Nc1ccc2c(c1)CC[C@@]21OC(=O)N(CC(=O)N(Cc2ccc(F)cc2)[C@@H](C)C(F)(F)F)C1=O | MET Y1235D | cell-free assay | competition with immobilised ligand | 1 µM | 81
O=C(NCCCN1CCOCC1)c1ccc(Nc2ncc(Cl)c(-c3ccc(Cl)s3)n2)cc1 | MET Y1235D | binding | competition with immobilised ligand | 1 µM | 99
CCN1CCN(Cc2ccc(C(=O)Nc3ccc(C)c(Oc4ccc5c(c4)CC(=O)N5)c3)cc2C(F)(F)F)CC1 | MET M1250T | binding | competition with immobilised ligand | 1 µM | 100
O=C(c1ccc(Nc2ncc(Cl)c(-c3ccc(Cl)s3)n2)cc1)N1CCC(N2CCCC2)CC1 | MET | binding | competition with immobilised ligand | 1 µM | 6.9
c1cnn2ncc(-c3ccnc(N4CCC45COC5)n3)c2c1 | MET | binding | – | 1 µM | 83
CC(=O)N1CCC(c2ccc(C(=O)NC3=NCCN3)cc2C(F)(F)F)CC1 | MET Y1235D | cell-free assay | competition with immobilised ligand | 1 µM | 100
c1cncc(-c2cccc(Nc3nccc(NC4CCCCC4)n3)c2)c1 | MET Y1235D | binding | competition with immobilised ligand | 10 µM | 73
CN(C)c1nccc(-c2cnn3ncccc23)n1 | MET M1250T | binding | – | 1 µM | 100
O=C(c1ccc(Nc2nccc(-c3cc4ccccc4s3)n2)cc1)N1CCC(N2CCCC2)CC1 | MET | binding | competition with immobilised ligand | 1 µM | 69
CCC(=N\O)/C(C)=C/c1ccc(F)cc1 | MET | cell-free assay | competition with immobilised ligand | 1 µM | 88
N[C@@H]1CCN(c2nccc(-c3cnn4ncccc34)n2)C1 | MET | binding | – | 1 µM | 60
O=C(NCC1CCOCC1)c1n[nH]cc1NC(=O)c1c(F)cccc1F | MET M1250T | binding | competition with immobilised ligand | 1 µM | 90
CN(C)C(=O)Cn1cc(-c2nc(C3(c4ccc(-c5cnc(N)nc5)cc4)CC3)no2)cn1 | MET Y1235D | cell-free assay | competition with immobilised ligand | 1 µM | 98
C[C@@H]1CN(c2ccc3ncc(-c4ccc5[nH]nc(C6CC6)c5c4)n3n2)C[C@H](C)O1 | MET | binding | competition with immobilised ligand | 0.5 µM | 80

SMILES | target | effect on | method | concentration | remaining binding [%]
C[C@H](c1ccc(F)cc1)N(Cc1cccc(C(=O)O)c1)C(=O)c1cnc2ccccc2c1 | MET M1250T | cell-free assay | competition with immobilised ligand | 1 µM | 93
COc1ncc2cc3ccccc3nc2c1C#N | MET M1250T | cell-free assay | competition with immobilised ligand | 5 µM | 100
Cc1cnc(Nc2ccc(C(=O)N3CCC(N4CCCC4)CC3)cc2)nc1-c1cc2ccccc2s1 | MET Y1235D | binding | competition with immobilised ligand | 1 µM | 72
Cc1cnn2ncc(-c3ccnc(N(C)C)n3)c2c1 | MET | binding | – | 1 µM | 100
O=C(NCCCN1CCOCC1)c1ccc(Nc2nccc(-c3cc4ccccc4s3)n2)cc1 | MET Y1235D | binding | competition with immobilised ligand | 1 µM | 100
CN1CCN(c2ccc(Nc3nccc(-c4ccccc4)n3)cc2C(F)(F)F)CC1 | MET Y1235D | binding | – | 10 µM | 21
COc1cnc(Nc2cccc(S(N)(=O)=O)c2)nc1N1CCN(c2ccccc2)C(=O)C1 | MET M1250T | binding | competition with immobilised ligand | 1 µM | 98
CCS(=O)(=O)c1cc2cc(C[C@](O)(CC(C)(C)c3ccc(F)cc3C(N)=O)C(F)(F)F)[nH]c2cn1 | MET | cell-free assay | competition with immobilised ligand | 1 µM | 98
N#Cc1ccccc1CSc1nnc2c(n1)[nH]c1ccccc12 | MET | binding | competition with immobilised ligand | 10 µM | 87
CN(C)C(=O)Cn1cc(-c2nc([C@@](C)(c3ccc(-c4cnc(N)nc4)cc3)C3CC3)no2)cn1 | MET Y1235D | cell-free assay | competition with immobilised ligand | 1 µM | 96
CNC(=O)[C@@H]1CC[C@@H](n2c(-c3ccc4cnccc4c3)nc3ccc(C(=O)NCc4cccc(C(N)=O)c4)cc32)C1 | MET | binding | competition with immobilised ligand | 1 µM | 98
Nc1ncc2c(n1)-c1c([nH]c3ccc(C#CC4CC4)cc13)CCCC2 | MET Y1235D | binding | competition with immobilised ligand | 1 µM | 92
COC(=O)Nc1nc2ccc(C(=O)c3ccccc3)cc2[nH]1 | MET | cell-free assay | competition with immobilised ligand | 10 µM | 32
CC1CCCN1c1nccc(-c2cnn3ncccc23)n1 (centres unmarked) | MET Y1235D | binding | – | 1 µM | 100
COc1cnc(Nc2cccc(S(N)(=O)=O)c2)nc1N1CCN(c2ccccc2)CC1 | MET | binding | competition with immobilised ligand | 1 µM | 100
Cc1c(C(=O)O)cc(-c2ccc(C3CCNCC3)cc2)c2ccc(-c3ccc(C(F)(F)F)cc3)cc12 | MET | cell-free assay | competition with immobilised ligand | 1 µM | 100
CN1CCN(c2ccc(Nc3nccc(-c4cccc([N+](=O)[O-])c4)n3)cc2C(F)(F)F)CC1 | MET Y1235D | binding | – | 10 µM | 27
